Test results taken from ChEMBL document CHEMBL1152575, “Synthesis and GABA(A) receptor activity of 2,19-sulfamoyl analogues of allopregnanolone” (Bioorg Med Chem, 2009).

How the values were obtained:
Assay type in all cases: tissue-based
[1] = organism: Rattus norvegicus; assay: Stimulation [3H]flunitrazepam binding to benzodiazepine binding site of GABA-A receptor in Sprague-Dawley rat cerebellum at 800 nM by liquid scintillation spectrophotometry
Outline: (§1)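 Male rat (200–250 g) cerebellar P2 membranes, washed and resuspended in 50 mM Tris–HCl pH 7.1 (~1 mg/mL protein). Incubated with 1 nM [3H]flunitrazepam and steroids at 10–800 nM for 90 min at 4 °C. Steroids were in DMSO, diluted 1:1000 in buffer just before use. 1 µM diazepam defined non-specific binding. Filtered, then scintillation counting. Mean of four experiments in duplicate.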

[2] = organism: Rattus norvegicus; assay: Stimulation [3H]flunitrazepam binding to benzodiazepine binding site of GABA-A receptor in Sprague-Dawley rat cerebellum by liquid scintillation spectrophotometry; outline: as §1
[3] = organism: Rattus norvegicus; assay: Stimulation [3H]muscimol binding to GABA binding site of GABA-A receptor in Sprague-Dawley rat cerebellum at 20 nM by liquid scintillation spectrophotometry
Outline: (§2)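 Rat cerebellar P2 membranes (male, 200–250 g) in 50 mM Tris–acetate pH 7.4, about 1 mg/mL protein. Incubated with 10 nM [3H]muscimol and steroids at 20–1000 nM for 60 min at 4 °C. Steroid DMSO stocks were diluted 1:1000 in buffer. 10 µM GABA defined non-specific binding. Vacuum filtration over glass-fibre filters, scintillation counting. Four experiments in duplicate, averaged.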

[4] = organism: Rattus norvegicus; assay: Stimulation [3H]muscimol binding to GABA binding site of GABA-A receptor in Sprague-Dawley rat cerebellum at 50 nM by liquid scintillation spectrophotometry; outline: as §2
[5] = organism: Rattus norvegicus; assay: Stimulation [3H]muscimol binding to GABA binding site of GABA-A receptor in Sprague-Dawley rat cerebellum at 100 nM by liquid scintillation spectrophotometry; outline: as §2
[6] = organism: Rattus norvegicus; assay: Stimulation [3H]muscimol binding to GABA binding site of GABA-A receptor in Sprague-Dawley rat cerebellum at 200 nM by liquid scintillation spectrophotometry; outline: as §2
[7] = organism: Rattus norvegicus; assay: Stimulation [3H]muscimol binding to GABA binding site of GABA-A receptor in Sprague-Dawley rat cerebellum at 400 nM by liquid scintillation spectrophotometry; outline: as §2
[8] = organism: Rattus norvegicus; assay: Stimulation [3H]muscimol binding to GABA binding site of GABA-A receptor in Sprague-Dawley rat cerebellum at 800 nM by liquid scintillation spectrophotometry; outline: as §2
[9] = organism: Rattus norvegicus; assay: Stimulation [3H]muscimol binding to GABA binding site of GABA-A receptor in Sprague-Dawley rat cerebellum at 1000 nM by liquid scintillation spectrophotometry; outline: as §2
[10] = organism: Rattus norvegicus; assay: Stimulation [3H]muscimol binding to GABA binding site of GABA-A receptor in Sprague-Dawley rat cerebellum by liquid scintillation spectrophotometry; outline: as §2
[11] = organism: Rattus norvegicus; assay: Stimulation [3H]flunitrazepam binding to benzodiazepine binding site of GABA-A receptor in Sprague-Dawley rat cerebellum at 10 nM by liquid scintillation spectrophotometry; outline: as §1
[12] = organism: Rattus norvegicus; assay: Stimulation [3H]flunitrazepam binding to benzodiazepine binding site of GABA-A receptor in Sprague-Dawley rat cerebellum at 25 nM by liquid scintillation spectrophotometry; outline: as §1
[13] = organism: Rattus norvegicus; assay: Stimulation [3H]flunitrazepam binding to benzodiazepine binding site of GABA-A receptor in Sprague-Dawley rat cerebellum at 50 nM by liquid scintillation spectrophotometry; outline: as §1
[14] = organism: Rattus norvegicus; assay: Stimulation [3H]flunitrazepam binding to benzodiazepine binding site of GABA-A receptor in Sprague-Dawley rat cerebellum at 100 nM by liquid scintillation spectrophotometry; outline: as §1
[15] = organism: Rattus norvegicus; assay: Stimulation [3H]flunitrazepam binding to benzodiazepine binding site of GABA-A receptor in Sprague-Dawley rat cerebellum at 250 nM by liquid scintillation spectrophotometry; outline: as §1
[16] = organism: Rattus norvegicus; assay: Stimulation [3H]flunitrazepam binding to benzodiazepine binding site of GABA-A receptor in Sprague-Dawley rat cerebellum at 500 nM by liquid scintillation spectrophotometry; outline: as §1

Structure (SMILES)	Activity [1] [%]	EC50 [2] [nM]	Activity [3] [%]	Activity [4] [%]	Activity [5] [%]	Activity [6] [%]	Activity [7] [%]	Activity [8] [%]	Activity [9] [%]	EC50 [10] [nM]	Activity [11] [%]	Activity [12] [%]	Activity [13] [%]	Activity [14] [%]	Activity [15] [%]	Activity [16] [%]
CC(=O)[C@H]1CC[C@H]2[C@@H]3CC[C@H]4C[C@H](O)[C@@H]5C[C@]4(COS(=O)(=O)N5Cc4ccccc4)[C@H]3CC[C@]12C	134	81	119	121	121	117	124	124	141	1890	108	113	118	117	122	125
CC(=O)[C@H]1CC[C@H]2[C@@H]3CC[C@H]4C[C@H](F)[C@@H]5C[C@]4(COS(=O)(=O)N5)[C@H]3CC[C@]12C	98	–	–	–	–	–	–	96	–	–	–	–	–	–	–	–
CC(=O)[C@H]1CC[C@H]2[C@@H]3CC[C@H]4C[C@H](O)[C@@H]5C[C@]4(COS(=O)(=O)N5)[C@H]3CC[C@]12C	170	63	100	105	108	106	118	170	176	542	104	113	122	122	126	126
CC(=O)[C@H]1CC[C@H]2[C@@H]3CC[C@H]4C[C@H](O)CC[C@]4(C)[C@H]3CC[C@]12C	140	265	95	100	108	106	116	165	173	658	93	93	92	97	122	132
